{"source": "ChEMBL document CHEMBL1144738", "about": "“Cytotoxic diterpenoids and sesquiterpenoids from Pteris multifida” (J Nat Prod, 2008)", "key": {"[1]": {"test_system": "HepG2", "assay": "Cytotoxicity against human HepG2 cells by SRB method", "format": "functional, cell-based", "summary_of_the_method": "(§1)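 Adherent cells were grown in RPMI1640 with 10% FBS, 100 U/mL penicillin and 100 U/mL streptomycin, then plated and incubated for 24 h. They were exposed to test compounds at 10^-2 to 10^2 µM for 72 h. Growth inhibition was read by sulforhodamine B (SRB) staining and expressed as IC50, the mean of triplicate points. Adriamycin and taxotere were positive controls.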"}, "[2]": {"test_system": "KB", "assay": "Cytotoxicity against human KB cells by SRB method", "format": "functional, cell-based", "summary_of_the_method": "as §1"}, "[3]": {"test_system": "LoVo", "assay": "Cytotoxicity against human LoVo cells by SRB method", "format": "functional, cell-based", "summary_of_the_method": "as §1"}, "[4]": {"test_system": "K562", "assay": "Cytotoxicity against human K562 cells by WST-1 method"}}, "data": [{"molecule": "C=C1[C@@H]2CC[C@H]3[C@]4(C)C[C@H](O)C[C@](C)(CO)[C@H]4CC[C@]3(C2)[C@H]1O", "values": [{"measurement": "IC50", "setting": "[1]", "value": "> 100", "unit": "µM"}, {"measurement": "IC50", "setting": "[2]", "value": 26.4, "unit": "µM"}, {"measurement": "IC50", "setting": "[3]", "value": 20.3, "unit": "µM"}, {"measurement": "IC50", "setting": "[4]", "value": "> 100", "unit": "µM"}]}, {"molecule": "C=C1[C@@H]2CC[C@H]3[C@]4(C)C[C@H](O)C[C@](C)(CO)[C@H]4CC[C@]3([C@@H]2O)[C@H]1O", "values": [{"measurement": "IC50", "setting": "[1]", "value": "> 100", "unit": "µM"}, {"measurement": "IC50", "setting": "[2]", "value": 69.6, "unit": "µM"}, {"measurement": "IC50", "setting": "[3]", "value": 76.3, "unit": "µM"}, {"measurement": "IC50", "setting": "[4]", "value": "> 100", "unit": "µM"}]}, {"molecule": "Cc1cc2c(c(C)c1CCO[C@@H]1O[C@H](CO)[C@@H](OC(=O)/C=C/c3ccc(O)cc3)[C@H](O)[C@H]1O)C(=O)[C@H](C)C2", "values": [{"measurement": "IC50", "setting": "[1]", "value": "> 100", "unit": "µM"}, {"measurement": "IC50", "setting": "[2]", "value": 45.3, "unit": "µM"}, {"measurement": "IC50", "setting": "[3]", "value": "> 400", "unit": "µM"}, {"measurement": "IC50", "setting": "[4]", "value": 64.6, "unit": "µM"}]}, {"molecule": "Cc1cc2c(c(C)c1CCO)C(=O)[C@H](C)[C@@H]2O[C@@H]1O[C@H](CO)[C@@H](OC(=O)/C=C/c2ccc(O)cc2)[C@H](O)[C@H]1O", "values": [{"measurement": "IC50", "setting": "[1]", "value": 9.26, "unit": "µM"}, {"measurement": "IC50", "setting": "[2]", "value": 23.8, "unit": "µM"}, {"measurement": "IC50", "setting": "[3]", "value": "> 400", "unit": "µM"}, {"measurement": "IC50", "setting": "[4]", "value": 9.57, "unit": "µM"}]}, {"molecule": "CC1(C)C[C@@H](O)C[C@]2(C)[C@@H]1[C@H](O)C[C@@]13C[C@@H](CC[C@H]12)[C@@](O)(CO)C3", "values": [{"measurement": "IC50", "setting": "[1]", "value": 82.4, "unit": "µM"}, {"measurement": "IC50", "setting": "[2]", "value": 53.7, "unit": "µM"}, {"measurement": "IC50", "setting": "[3]", "value": 91.7, "unit": "µM"}, {"measurement": "IC50", "setting": "[4]", "value": 81.9, "unit": "µM"}]}, {"molecule": "Cc1cc2c(c(C)c1CCO)C(=O)[C@@H](C)[C@@H]2O[C@@H]1O[C@H](CO)[C@@H](OC(=O)/C=C/c2ccc(O)cc2)[C@H](O)[C@H]1O", "values": [{"measurement": "IC50", "setting": "[1]", "value": 8.69, "unit": "µM"}, {"measurement": "IC50", "setting": "[2]", "value": 14.2, "unit": "µM"}, {"measurement": "IC50", "setting": "[3]", "value": 11.3, "unit": "µM"}, {"measurement": "IC50", "setting": "[4]", "value": 10.6, "unit": "µM"}]}, {"molecule": "CC(=O)O[C@@]12CO[C@@H]1C[C@H](O)[C@@]1(C)C(=O)[C@H](O)C3=C(C)[C@@H](OC(=O)[C@H](O)[C@@H](NC(=O)OC(C)(C)C)c4ccccc4)C[C@@](O)([C@@H](OC(=O)c4ccccc4)[C@H]21)C3(C)C", "note": "[DOCETAXEL]", "values": [{"measurement": "IC50", "setting": "[2]", "value": 0.00114, "unit": "µM"}, {"measurement": "IC50", "setting": "[3]", "value": 0.00197, "unit": "µM"}]}, {"molecule": "COc1cccc2c1C(=O)c1c(O)c3c(c(O)c1C2=O)C[C@@](O)(C(=O)CO)C[C@@H]3O[C@H]1C[C@H](N)[C@H](O)[C@H](C)O1", "note": "[DOXORUBICIN]", "values": [{"measurement": "IC50", "setting": "[1]", "value": 0.06, "unit": "µM"}, {"measurement": "IC50", "setting": "[2]", "value": "> 400", "unit": "µM"}, {"measurement": "IC50", "setting": "[3]", "value": "> 400", "unit": "µM"}, {"measurement": "IC50", "setting": "[4]", "value": 0.09, "unit": "µM"}]}]}
